Consider ten compounds from article PMC7614232 (Organic & biomolecular chemistry, 2022).

Like-named read-outs stand apart in the source and are kept apart here. Where only a bound is given, the exact number is not on record here.

Common to all, as to assay type: biochemical
Test [1] addresses T1, JBMan (Jack bean α-mannosidase) (Canavalia ensiformis, UniProt C0HJB3).
T1 sequence (C0HJB3 1-981): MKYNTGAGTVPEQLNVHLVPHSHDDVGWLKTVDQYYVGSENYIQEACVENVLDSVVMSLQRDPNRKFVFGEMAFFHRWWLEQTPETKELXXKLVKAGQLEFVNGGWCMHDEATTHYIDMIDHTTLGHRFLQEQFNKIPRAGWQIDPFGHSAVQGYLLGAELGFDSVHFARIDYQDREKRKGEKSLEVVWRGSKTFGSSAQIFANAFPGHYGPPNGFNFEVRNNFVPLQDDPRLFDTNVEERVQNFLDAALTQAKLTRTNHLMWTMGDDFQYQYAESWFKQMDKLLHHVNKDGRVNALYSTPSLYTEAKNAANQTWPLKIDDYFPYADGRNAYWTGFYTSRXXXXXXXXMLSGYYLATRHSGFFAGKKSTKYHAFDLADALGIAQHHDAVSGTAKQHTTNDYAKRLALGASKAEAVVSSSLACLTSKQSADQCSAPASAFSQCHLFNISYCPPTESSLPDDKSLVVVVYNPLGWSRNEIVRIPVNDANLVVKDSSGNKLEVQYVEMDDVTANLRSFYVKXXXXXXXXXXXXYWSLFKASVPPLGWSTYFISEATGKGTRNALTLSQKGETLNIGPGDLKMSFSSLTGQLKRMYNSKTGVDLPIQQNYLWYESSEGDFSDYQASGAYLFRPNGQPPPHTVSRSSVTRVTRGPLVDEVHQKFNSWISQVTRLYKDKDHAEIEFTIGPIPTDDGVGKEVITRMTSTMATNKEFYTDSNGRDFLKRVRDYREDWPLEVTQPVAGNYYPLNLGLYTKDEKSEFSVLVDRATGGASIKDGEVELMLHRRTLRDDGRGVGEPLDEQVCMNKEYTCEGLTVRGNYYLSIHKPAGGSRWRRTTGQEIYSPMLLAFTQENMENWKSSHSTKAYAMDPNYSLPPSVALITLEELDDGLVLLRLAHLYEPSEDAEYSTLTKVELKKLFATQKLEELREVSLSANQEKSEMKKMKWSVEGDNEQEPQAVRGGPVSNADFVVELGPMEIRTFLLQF
In words: α-mannosidase inhibition assay with pNP-Man, JBMan. The essentials: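 Commercial jack bean α-mannosidase (0.05 μg protein) in 50 mM acetate buffer, pH 5.0. Compound taken from a 50 mM DMSO solution, diluted in water, and preincubated with enzyme 5 min at rt. pNP-Man was added and the reaction ran 1-2 h at 37 °C. Stopped with 0.5 M sodium carbonate; p-nitrophenol read at 405 nm. […] Three independent experiments in duplicate.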

In test [2] the target is T2, AMAN-2 (Golgi α-mannosidase) (Caenorhabditis elegans, UniProt Q2PJ74).
T2 sequence (Q2PJ74 27-1145): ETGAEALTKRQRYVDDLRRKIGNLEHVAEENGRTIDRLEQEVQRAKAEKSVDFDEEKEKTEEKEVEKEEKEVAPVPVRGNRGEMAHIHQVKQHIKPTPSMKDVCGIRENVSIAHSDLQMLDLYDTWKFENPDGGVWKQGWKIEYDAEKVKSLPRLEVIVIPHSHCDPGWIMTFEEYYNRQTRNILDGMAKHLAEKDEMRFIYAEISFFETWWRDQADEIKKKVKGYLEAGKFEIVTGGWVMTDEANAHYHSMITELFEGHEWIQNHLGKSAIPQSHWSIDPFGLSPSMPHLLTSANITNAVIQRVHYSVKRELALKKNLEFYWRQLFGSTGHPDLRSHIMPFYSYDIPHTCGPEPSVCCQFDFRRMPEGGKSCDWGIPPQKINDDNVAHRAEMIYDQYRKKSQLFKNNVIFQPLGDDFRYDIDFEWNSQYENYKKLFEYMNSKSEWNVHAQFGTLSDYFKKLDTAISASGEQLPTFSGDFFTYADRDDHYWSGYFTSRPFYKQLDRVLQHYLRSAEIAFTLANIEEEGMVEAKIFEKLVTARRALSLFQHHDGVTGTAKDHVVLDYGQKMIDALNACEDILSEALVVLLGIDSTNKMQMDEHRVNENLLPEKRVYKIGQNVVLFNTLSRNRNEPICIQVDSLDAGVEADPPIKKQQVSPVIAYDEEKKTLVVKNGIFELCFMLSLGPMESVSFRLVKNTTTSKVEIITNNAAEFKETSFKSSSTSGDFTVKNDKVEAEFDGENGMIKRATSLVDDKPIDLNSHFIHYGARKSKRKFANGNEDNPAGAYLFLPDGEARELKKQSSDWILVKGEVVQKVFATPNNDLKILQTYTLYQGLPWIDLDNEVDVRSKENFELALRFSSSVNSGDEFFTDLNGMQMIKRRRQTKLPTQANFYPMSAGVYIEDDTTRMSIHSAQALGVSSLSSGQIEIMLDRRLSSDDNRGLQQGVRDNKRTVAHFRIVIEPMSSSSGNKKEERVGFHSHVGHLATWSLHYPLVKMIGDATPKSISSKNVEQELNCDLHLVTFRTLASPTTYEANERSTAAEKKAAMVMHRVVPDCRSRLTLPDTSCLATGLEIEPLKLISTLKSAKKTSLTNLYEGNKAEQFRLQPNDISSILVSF
In words: α-mannosidase inhibition assay with pNP-Man, AMAN-2. Conditions: for SI^b = IC50(JBMan)/IC50(AMAN-2): selectivity index.

Test [3] concerns Golgi-type mannosidases (GMIIb and AMAN-2). In words: inhibition of and selectivity toward Golgi-type mannosidases, stated jointly. Conditions: IC50(LManII)/IC50(GMIIb) or IC50(JBMan)/IC50(AMAN-2).
[4] abbreviates: read-out: IC50 JBMan, 2 mM pNP-Man, pH 5.0.
Where [5] appears, read: read-out: Ki JBMan, Dixon plots, pNP-Man 0.5-4 mM, pH 5.0.
[6] abbreviates: read-out: IC50 AMAN-2, 2 mM pNP-Man, pH 6.0.
[7] abbreviates: read-out: Ki AMAN-2, Dixon plots, pNP-Man 0.5-4 mM, pH 6.0.

With `OC[C@@H]1[C@H](O)[C@H](O)CN1Cc1ccccc1` [Compound 4, N-Benzyl-1,4-dideoxy-1,4-imino-d-lyxitol], the IC50 (in general, the point on the concentration scale where inhibition reaches its midpoint) in test [1] came out at 1080 ± 185 µM. Further, in test [2], the IC50 was 8.7 ± 0.1 µM and the “SI^b = IC50(JBMan)/IC50(AMAN-2)” value was found to be 124.

Regarding `Cl.N=C(N)NCc1ccc(CN2C[C@@H](O)[C@@H](O)[C@H]2CO)cc1` [Compound 9, 1,4-Dideoxy-N-4-guanidinomethylbenzyl-1,4-imino-d-lyxitol hydrochloride], the IC50 in test [1] (setting [4]) was 115 ± 6.7 µM; in test [2] (setting [6]), 12.5 ± 0.1 µM. Besides, the Ki (as a rule, a dissociation constant, usually derived from enzyme kinetics or from competition with a known ligand) was 52.4 µM in test [1] (setting [5]) and 10.3 µM in test [2] (setting [7]). Besides, the “SI^b = IC50(JBMan)/IC50(AMAN-2)” value in test [2] is recorded as 9.

Take `OCC1C(O)C(O)CN1Cc1ccc(I)cc1` (stereo not drawn) [Compound 16, 1,4-Dideoxy-1,4-imino-N-4-iodobenzyl-d-lyxitol]: the IC50 in test [1] (setting [4]) came out at 940 ± 24 µM; in test [2] (setting [6]), 3.5 ± 0.1 µM. For the same compound, in test [2], the “SI^b = IC50(JBMan)/IC50(AMAN-2)” value came out at 269.

Regarding `OC[C@@H]1[C@H](O)[C@H](O)CN1Cc1ccc2ccccc2c1` [Compound 17, 1,4-Dideoxy-1,4-imino-N-(naphthalen-2-ylmethyl)-d-lyxitol], the IC50 in test [1] (setting [4]) turned out to be 1950 ± 250 µM; in test [2] (setting [6]), 2.4 ± 0.1 µM; in test [2] (read-out: IC50 AMAN-2, 2 mM pNP-Man, pH 6.0, listed as N-2-naphtylmethyl), 7.6 µM. Besides, the “selectivity index (SI) toward Golgi-type enzymes” value in test [3] was > 100. Also, the “SI^b = IC50(JBMan)/IC50(AMAN-2)” value in test [2] came to 812.

With `OCC1C(O)C(O)CN1CCc1cccc2ccccc12` (stereo not drawn) [Compound 18, 1,4-Dideoxy-1,4-imino-N-(2-(naphthalen-1-yl)ethyl)-d-lyxitol], the IC50 in test [1] (setting [4]) was 18 ± 1.7 µM; in test [2] (setting [6]), 0.21 ± 0.1 µM. Besides, the Ki turned out to be 6.5 µM in test [1] (setting [5]) and 0.15 µM in test [2] (setting [7]). For the same compound, in test [2], the “SI^b = IC50(JBMan)/IC50(AMAN-2)” value came out at 86.

As for `OC[C@@H]1[C@H](O)[C@H](O)CN1CC1CCCCC1` [Compound 19, N-Cyclohexylmethyl-1,4-dideoxy-1,4-imino-d-lyxitol], the IC50 in test [1] was 1290 ± 113 µM. For the same compound, in test [2], the midpoint of inhibition, the IC50, lay at 17.3 ± 0.1 µM and the “SI^b = IC50(JBMan)/IC50(AMAN-2)” value is 75.

Take `OC[C@@H]1[C@H](O)[C@H](O)CN1CC1CCOCC1` [Compound 20]: the IC50 in test [1] (setting [4]) is 2550 ± 63 µM; in test [2] (setting [6]) it was 84.3 ± 0.1 µM. In addition, the “SI^b = IC50(JBMan)/IC50(AMAN-2)” value in test [2] is 30.

In turn, `CCCCCCCCCCCCN1C[C@@H](O)[C@@H](O)[C@H]1CO` [Compound 21, 1,4-Dideoxy-N-dodecyl-1,4-imino-d-lyxitol] returned an IC50 in test [1] of 20.3 ± 4.4 µM. Also, in test [2], half-maximal inhibition (IC50) required 2.3 ± 0.1 µM and the “SI^b = IC50(JBMan)/IC50(AMAN-2)” value came out at 9.

For the compound `Cl.N=C(N)NCCCCCCCCCCN1C[C@@H](O)[C@@H](O)[C@H]1CO` [Compound 25, 1,4-Dideoxy-N-(10-guanidinodecyl)-1,4-imino-d-lyxitol hydrochloride], the IC50 in test [1] came out at 8.3 ± 1.2 µM; in test [2] it was 2.7 ± 0.1 µM. For the same compound, in test [2], the “SI^b = IC50(JBMan)/IC50(AMAN-2)” value is 3.

In test [1], `Cl.N=C(N)CCCCCCCCCN1C[C@@H](O)[C@@H](O)[C@H]1CO` [Compound 26, N-(9-amidinononyl)-1,4-dideoxy-1,4-imino-d-lyxitol hydrochloride] displayed an IC50 of 4.7 ± 1.2 µM and a Ki of 1.4 µM. In addition, in test [2], it took 1.4 ± 0.1 µM to reach half-maximal inhibition (IC50), the affinity corresponds to a Ki of 0.78 µM and the “SI^b = IC50(JBMan)/IC50(AMAN-2)” value is 3.
